Here are results for 27 compounds from ChEMBL document CHEMBL1128716, “4,5-Dihydro-3-(methanesulfonamidophenyl)-1-phenyl-1H-2,4-benzodiazepines: a novel class III antiarrhythmic agents” (J Med Chem, 1995).

One may read the EC20 as the concentration at which the effect reaches the 20% level. In general, IC50 refers to the concentration that gives 50% inhibition.

Molecules are shown by their SMILES. The source made the active and inactive calls.

The species entered for assay [1] is Oryctolagus cuniculus. In words: In vitro concentration at which cardiac refractoriness in rabbit is increased by 20 ms. In kind it is functional. The note with it: Heart. An outline of the steps: (§1)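 Isolated hearts stimulated at twice threshold (1 mA minimum), equilibrated 45 min. ERP determined by scanning diastole with a single premature stimulus after 15 min at each of five cumulative concentrations. EC20 is the concentration raising ERP by 20 ms, estimated by linear regression of concentration–response data, in nM; n = 3–5 hearts.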

Assay [2] deals with Canis familiaris. In words: Prolongation of ERP(effective refractory […]) in mongrel dogs over a 3 hour interval following oral administration (0.3 mg/kg), pacing at a basic cycle length of 250 ms. In kind it is functional, Canis lupus familiaris. The method, boiled down:
(§2)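 Conscious instrumented dogs, at least 7 days after surgery, suspended in slings during normal sinus rhythm. After three baseline ERP measurements, 0.3 mg/kg given orally by gastric lavage. ERP taken every 15 min for 3 h with pacing at basic cycle lengths of 500, 400 and 250 ms. Value is the maximum ERP increase over that interval, mean ± SEM.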

In assay [3] the test system is Canis familiaris. The assay is described as follows: Prolongation of ERP(effective refractory […]) in mongrel dogs over a 3 hour interval following oral administration (0.3 mg/kg), pacing at a basic cycle length of 400 ms. In kind it is functional, Canis lupus familiaris. An outline of the steps: as §2
Assay [4] has as its system Canis familiaris. In words: The orally dosed values in animals (0.3 mg/kg) represent the maximum increase in ERP observed over a 3 hour interval. Pacing was done at basic cycle lengths of 500 ms. Type of assay: functional, Canis lupus familiaris. The method, boiled down:
as §2

Assay [5] can be described thus: (§3) Displacement of [3H]BTX from sodium channel. Also noted: species or system Canis lupus familiaris. The method, boiled down: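 Canine cardiac sarcolemma vesicles (50 μg protein) incubated with 5 nM [3H]BTX-B, 60 min at 37 °C, triplicate. Nonspecific binding with 0.3 mM veratridine. Filtration read-out; IC50 in μM.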
Assay [6] addresses Sodium channel protein type 5 subunit alpha (Homo sapiens, UniProt Q14524). In words: Blockade of Na+ current in frog oocytes expressing human cardiac sodium channel (HH1). Type of assay: cell-based, Oocyte. An outline of the steps:
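HH1 transcripts injected into Xenopus laevis oocytes, incubated at room temperature 24–72 h. Two-microelectrode voltage clamp (3 M KCl electrodes), bath NaCl 140, KCl 2, CaCl2 1.8, MgCl2 1, HEPES 5 mM, pH 7.5, 21–23 °C. Holding −100 mV; peak current at the I–V maximum measured before and after test agent; IC50 in μM.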

Assay [7] concerns Canis familiaris. The assay is described as follows: Maximum increase in ERP(ms) after oral dose of the compound( 0.3 mg/kg) in mongrel dogs at a basic cycle length of 250 ms. In kind it is functional, Canis lupus familiaris. The method, boiled down:
as §2

In assay [8] the test system is Canis familiaris. In words: Maximum increase in ERP(ms) after oral dose of the compound( 0.3 mg/kg) in mongrel dogs at a basic cycle length of 400 ms. In kind it is functional, Canis lupus familiaris. An outline of the steps:
as §2

Assay [9] deals with Canis familiaris. The assay is described as follows: Maximum increase in ERP(ms) after oral dose of the compound( 0.3 mg/kg) in mongrel dogs at a basic cycle length of 500 ms. Type of assay: functional, Canis lupus familiaris. The method, boiled down: as §2
Assay [10] can be described thus: Displacement of [3H]D-888 from canine cardiac calcium channel. Type of assay: tissue-based, Canis lupus familiaris, Heart. An outline of the steps:
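Canine cardiac sarcolemma vesicles (50 μg protein) with 5 nM [3H]D888 in 50 mM Tris-HCl pH 7.4, 0.1% BSA, 90 min at 25 °C, triplicate. Nonspecific binding defined with 31.6 μM (S)-verapamil. Bound ligand collected by filtration on polyethylenimine-treated filters; IC50 in μM.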
On the technique in general: Loss of bound radioactivity is the signal in a displacement assay; it reports binding, not function.

Assay [11] deals with Canis familiaris. In words: Maximum increase in ERP(ms) after oral dose of the compound( 0.3 mg/kg) in mongrel dogs at a basic cycle […]. Type of assay: functional, Canis lupus familiaris. An outline of the steps:
as §2

Assay [12] can be described thus: as §3.
The species entered for assay [13] is Oryctolagus cuniculus. In words: In vitro concentration at which cardiac refractoriness in rabbit (ERP-effective refractory period) is increased by 20 ms; inactive at 1000. Type of assay: functional. As to conditions: Heart. An outline of the steps: as §1

Sequence of Sodium channel protein type 5 subunit alpha (Q14524 whole entry): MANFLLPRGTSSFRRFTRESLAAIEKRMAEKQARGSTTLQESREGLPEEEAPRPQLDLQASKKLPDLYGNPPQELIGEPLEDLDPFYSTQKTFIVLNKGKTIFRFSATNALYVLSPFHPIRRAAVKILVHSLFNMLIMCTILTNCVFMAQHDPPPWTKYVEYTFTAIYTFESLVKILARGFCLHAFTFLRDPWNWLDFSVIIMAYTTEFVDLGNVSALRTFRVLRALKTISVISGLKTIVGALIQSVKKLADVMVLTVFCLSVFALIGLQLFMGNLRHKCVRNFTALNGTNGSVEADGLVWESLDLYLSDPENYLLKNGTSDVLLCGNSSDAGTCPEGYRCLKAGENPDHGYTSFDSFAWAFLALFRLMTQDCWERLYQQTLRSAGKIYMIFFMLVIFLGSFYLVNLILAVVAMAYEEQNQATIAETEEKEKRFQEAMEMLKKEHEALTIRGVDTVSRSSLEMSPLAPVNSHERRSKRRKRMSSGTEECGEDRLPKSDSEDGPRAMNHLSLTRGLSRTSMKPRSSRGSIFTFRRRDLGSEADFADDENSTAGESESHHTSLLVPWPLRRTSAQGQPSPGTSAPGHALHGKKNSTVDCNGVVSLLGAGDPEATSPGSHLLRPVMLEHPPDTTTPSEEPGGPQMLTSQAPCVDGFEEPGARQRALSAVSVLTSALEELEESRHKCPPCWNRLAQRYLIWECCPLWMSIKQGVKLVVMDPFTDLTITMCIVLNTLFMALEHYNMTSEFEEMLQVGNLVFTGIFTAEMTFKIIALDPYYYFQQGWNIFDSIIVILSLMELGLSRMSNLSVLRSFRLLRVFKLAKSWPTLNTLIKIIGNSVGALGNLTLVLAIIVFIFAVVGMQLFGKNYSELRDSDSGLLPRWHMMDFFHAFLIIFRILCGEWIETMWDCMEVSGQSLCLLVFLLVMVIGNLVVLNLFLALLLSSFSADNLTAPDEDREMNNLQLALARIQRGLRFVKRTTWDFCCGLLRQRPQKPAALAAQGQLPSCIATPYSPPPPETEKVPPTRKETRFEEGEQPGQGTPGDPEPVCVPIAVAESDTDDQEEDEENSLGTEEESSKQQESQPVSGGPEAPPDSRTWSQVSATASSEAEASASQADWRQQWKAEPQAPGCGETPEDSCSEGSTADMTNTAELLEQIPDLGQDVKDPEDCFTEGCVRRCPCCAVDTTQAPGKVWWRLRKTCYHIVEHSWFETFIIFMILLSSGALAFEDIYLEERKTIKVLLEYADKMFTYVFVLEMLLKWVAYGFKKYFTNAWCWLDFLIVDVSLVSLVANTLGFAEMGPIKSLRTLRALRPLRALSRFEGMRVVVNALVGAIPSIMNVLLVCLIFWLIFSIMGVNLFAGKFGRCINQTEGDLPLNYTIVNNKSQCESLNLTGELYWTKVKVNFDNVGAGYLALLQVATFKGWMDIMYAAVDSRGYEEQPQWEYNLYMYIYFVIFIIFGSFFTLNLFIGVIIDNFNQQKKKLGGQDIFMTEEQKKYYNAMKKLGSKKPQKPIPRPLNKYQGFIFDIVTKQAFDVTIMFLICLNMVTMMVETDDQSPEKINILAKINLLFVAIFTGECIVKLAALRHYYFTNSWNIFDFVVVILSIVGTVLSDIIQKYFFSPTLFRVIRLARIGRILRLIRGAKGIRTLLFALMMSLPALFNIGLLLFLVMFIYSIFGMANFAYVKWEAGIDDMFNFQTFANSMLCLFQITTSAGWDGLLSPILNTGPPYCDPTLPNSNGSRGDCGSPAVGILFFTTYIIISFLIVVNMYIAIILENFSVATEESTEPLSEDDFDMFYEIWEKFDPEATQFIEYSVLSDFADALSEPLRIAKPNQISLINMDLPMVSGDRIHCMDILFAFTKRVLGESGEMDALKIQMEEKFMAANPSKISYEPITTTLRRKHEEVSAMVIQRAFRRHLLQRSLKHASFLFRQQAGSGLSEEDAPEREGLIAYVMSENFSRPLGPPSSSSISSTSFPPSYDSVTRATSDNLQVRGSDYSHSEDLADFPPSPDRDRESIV

Regarding `CN1Cc2ccccc2C(c2ccc(NS(C)(=O)=O)cc2)N=C1OCc1ccc(NS(C)(=O)=O)cc1` (centres undefined), the EC20 in the assay listed under Oryctolagus cuniculus [1] was determined as 0.14 µM.
`CSc1ccc(C2N=C(OCc3ccc(NS(C)(=O)=O)cc3)N(C)Cc3ccccc32)cc1` (centres undefined) showed an EC20 in the assay filed under Oryctolagus cuniculus [1] of 0.004 µM.
As to `CN(CCOc1ccc(NS(C)(=O)=O)cc1)CCc1ccc(NS(C)(=O)=O)cc1` [DOFETILIDE], the results for the ERP observations in the assay on Canis familiaris [2], in the assay on Canis familiaris [3] and in the assay with Canis familiaris [4] were 21, 28 and 30, respectively. The compound also gave an EC20 in the assay listed under Oryctolagus cuniculus [1] of 0.002 µM.
As to `CN1Cc2ccccc2[C@@H](c2ccc(F)cc2F)N=C1CCc1ccc(NS(C)(=O)=O)cc1.Cl`, the IC50 in assay [5] is 2.5 µM; in assay [6], above 100 µM; in assay [10], 1.1 µM. Further, the results for the ERP observations in the assay with Canis familiaris [7], with Canis familiaris [8] and in the assay on Canis familiaris [9] were 22, 33 and 33, respectively. Further, it took 0.008 µM to reach the 20% level in the assay filed under Oryctolagus cuniculus [1] (EC20).
Regarding `CN1Cc2ccccc2[C@H](c2ccccc2)N=C1OCc1ccc(NS(C)(=O)=O)cc1.O=C(O)/C=C/C(=O)O`, the IC50 in assay [5] is 6.9 µM; in assay [6], above 30 µM; in [10], 0.9 µM. Besides, the ERP observations stood at 18 with Canis familiaris [7], 20 in the assay on Canis familiaris [8] and 18 with Canis familiaris [9]. The EC20 in the assay filed under Oryctolagus cuniculus [1] came out at 0.004 µM.
In the assay filed under Oryctolagus cuniculus [1], `CN1Cc2ccccc2C(c2ccccc2)N=C1CCc1ccc(NS(=O)(=O)C(F)(F)F)cc1` (centres undefined) came in with an EC20 of 0.52 µM.
Still for that read-out and setting: the same measure for `CN1Cc2ccccc2C(c2ccc(F)cc2F)N=C1CCc1ccc(NS(C)(=O)=O)cc1` (centres undefined): 0.004 µM; for `CCS(=O)(=O)Nc1ccc(CCC2=NC(c3ccccc3)c3ccccc3CN2C)cc1` (centres undefined): 0.1 µM.
For `CN1Cc2ccc(NS(C)(=O)=O)cc2C(c2ccccc2)N=C1CCc1ccccc1` (centres undefined), in the assay listed under Oryctolagus cuniculus [1], the EC20 stood at 0.655 µM.
In the assay filed under Oryctolagus cuniculus [1], `CN1Cc2ccccc2C(c2ccc(Cl)cc2)N=C1CCc1ccc(NS(C)(=O)=O)cc1` (centres undefined) gave an EC20 of 0.01 µM.
The same measure, in the same setting: the same measure for `CN1Cc2ccccc2[C@H](c2ccc(Cl)cc2)N=C1OCc1ccc(NS(C)(=O)=O)cc1`: 0.004 µM.
In turn, `CN1Cc2ccccc2C(c2ccccc2)N=C1OCc1ccc(NS(C)(=O)=O)cc1` (centres undefined) yielded an EC20 in the assay listed under Oryctolagus cuniculus [1] of 0.006 µM.
In the case of `CN1Cc2ccccc2[C@@H](c2ccc(Cl)cc2)N=C1OCc1ccc(NS(C)(=O)=O)cc1`, the EC20 in the assay listed under Oryctolagus cuniculus [1] stood at 0.002 µM.
Still for that read-out and setting: the same measure for `CN1Cc2ccccc2C(c2ccc(Cl)cc2)N=C1SCc1ccc(NS(C)(=O)=O)cc1` (centres undefined): 0.0055 µM.
As for `CN1Cc2ccccc2[C@H](c2ccc(F)cc2F)N=C1CCc1ccc(NS(C)(=O)=O)cc1.Cl`, the IC50 is 3.6 µM in [5], above 100 µM in assay [6] and 0.5 µM in assay [10]. Further, the ERP observations with Canis familiaris [7] amounted to 21; in the assay on Canis familiaris [8] it was 27; in the assay with Canis familiaris [9], 28. Besides, the 20% effect level in the assay filed under Oryctolagus cuniculus [1] (EC20) was put at 0.007 µM.
In the assay filed under Oryctolagus cuniculus [1], `CN1Cc2ccccc2C(c2ccccc2)N=C1CCc1ccc(NS(C)(=O)=O)cc1` (centres undefined) came in with an EC20 of 0.02 µM.
Take `COc1ccc(C2N=C(OCc3ccc(NS(C)(=O)=O)cc3)N(C)Cc3ccccc32)cc1` (centres undefined): the 20% effect level in the assay listed under Oryctolagus cuniculus [1] (EC20) was put at 0.004 µM.
On the same count and under the same terms, the same measure for `CN1Cc2ccccc2C(c2ccc(Cl)cc2)N=C1OCc1ccc(NS(C)(=O)=O)cc1` (centres undefined): 0.003 µM.
With `CSc1ccc([C@@H]2N=C(OCc3ccc(NS(C)(=O)=O)cc3)N(C)Cc3ccccc32)cc1.Cl`, the IC50 in [5] was 3 µM; in assay [6] it was above 30 µM; in assay [10] it was 1.1 µM. Further, the ERP observations came out at 20 in the assay on Canis familiaris [11], 11 in the assay on Canis familiaris [7] and 28 in the assay with Canis familiaris [9]. Further, it took 0.008 µM to reach the 20% level in the assay listed under Oryctolagus cuniculus [1] (EC20).
Take `CN1Cc2ccccc2C(c2ccc(Cl)c(Cl)c2)N=C1OCc1ccc(NS(C)(=O)=O)cc1` (centres undefined): the EC20 in the assay filed under Oryctolagus cuniculus [1] worked out at 0.002 µM.
Still for that read-out and setting: as for `CN1Cc2ccccc2C(c2ccc(NS(C)(=O)=O)cc2)N=C1CCc1ccccc1` (centres undefined), the figure is 0.78 µM.
As for `CN1Cc2ccccc2[C@@H](c2ccccc2)N=C1OCc1ccc(NS(C)(=O)=O)cc1.O=C(O)/C=C/C(=O)O`, the IC50 amounted to 5.2 µM in [12] and 126 µM in assay [6]. The ERP in the assay on Canis familiaris [7] is 31 ms; with Canis familiaris [8], 36 ms; with Canis familiaris [9], 40 ms. In the assay filed under Oryctolagus cuniculus [1], this compound registered an EC20 of 0.0015 µM.
`CN1Cc2ccccc2C(c2ccccc2)N=C1CCc1ccccc1` (centres undefined): in the assay filed under Oryctolagus cuniculus [1], the EC20 is 0.06 µM.
For `CN1Cc2ccccc2C(c2ccccc2)N=C1CCc1ccccc1NS(C)(=O)=O` (centres undefined), the EC20 in the assay listed under Oryctolagus cuniculus [1] came to 0.5 µM.
As for `CN1Cc2ccccc2C(c2ccc(NS(C)(=O)=O)cc2)N=C1CCc1ccc(NS(C)(=O)=O)cc1` (centres undefined), the EC20 entry in the assay listed under Oryctolagus cuniculus [13] was “inactive”.
Consider `CSc1ccc([C@H]2N=C(OCc3ccc(NS(C)(=O)=O)cc3)N(C)Cc3ccccc32)cc1.Cl`, for which the IC50 in assay [5] is 1 µM; in [10], 0.7 µM. Besides, the figures for the ERP observations in the assay with Canis familiaris [7], with Canis familiaris [8] and in the assay on Canis familiaris [9] were 28, 33 and 33, respectively. The same compound displayed an EC20 in the assay listed under Oryctolagus cuniculus [1] of 0.007 µM.
Consider `CN1Cc2c(NS(C)(=O)=O)cccc2C(c2ccccc2)N=C1CCc1ccccc1` (centres undefined), for which the EC20 result in the assay filed under Oryctolagus cuniculus [13] was “inactive”.
